Test results published in ChEMBL document CHEMBL4251599, “Synthesis and biological evaluation of coumarin derivatives containing imidazole skeleton as potential antibacterial agents” (Eur J Med Chem, 2018).
pIC50: −log10 of the molar value. Values after ≈ are worked out from the molar mass of the structure shown.

Experiments:
Flavobacterium columnare [1] = assay: Bactericidal activity against Flavobacterium columnare FC-G1 incubated for 24 hrs followed by re-plating on nutrient agar and measured after overnight incubation by two fold serial dilution method; format: functional; conditions: FC-G1, 24 h
Procedure, shortened: (§1)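 After the MIC read, 100 µl from every tube without visible growth was spread on nutrient agar lacking compound. Plates were incubated overnight at 28 ± 1 °C. MBC was taken as the lowest concentration killing >99.9% of the initial population, seen as no growth on agar.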

Staphylococcus aureus [2] = assay: Antibacterial activity against Staphylococcus aureus ATCC 29213 after 24 hrs by two fold serial dilution method; format: functional; conditions: ATCC 29213, 24 h
Procedure, shortened: (§2)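 Broth two-fold serial dilution per CLSI, in nutrient broth. Inoculum from 24 h cultures at 28 ± 1 °C, adjusted in saline to 1×10^7-2×10^7 cfu/mL, then diluted to 1×10^5-2×10^5 cfu/mL. Test range 256 down to 0.50 µM and lower. Tubes held 24 h at 28 ± 1 °C. MIC read visually. Enrofloxacin and norfloxacin served as standards.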

Streptococcus agalactiae [3] = assay: Antibacterial activity against Streptococcus agalactiae WB1445 after 24 hrs by two fold serial dilution method; format: functional; conditions: WB1445, 24 h; procedure, shortened: as §2
Escherichia coli [4] = assay: Bactericidal activity against Escherichia coli ATCC 35150 incubated for 24 hrs followed by re-plating on nutrient agar and measured after overnight incubation by two fold serial dilution method; format: functional; conditions: ATCC 35150, 24 h; procedure, shortened: as §1
Streptococcus agalactiae [5] = assay: Bactericidal activity against Streptococcus agalactiae WB1445 incubated for 24 hrs followed by re-plating on nutrient agar and measured after overnight incubation by two fold serial dilution method; format: functional; conditions: WB1445, 24 h; procedure, shortened: as §1
Staphylococcus aureus [6] = assay: Bactericidal activity against Staphylococcus aureus ATCC 29213 incubated for 24 hrs followed by re-plating on nutrient agar and measured after overnight incubation by two fold serial dilution method; format: functional; conditions: ATCC 29213, 24 h; procedure, shortened: as §1
Flavobacterium columnare [7] = assay: Antibacterial activity against Flavobacterium columnare FC-G1 after 24 hrs by two fold serial dilution method; format: functional; conditions: FC-G1, 24 h; procedure, shortened: as §2
Escherichia coli [8] = assay: Antibacterial activity against Escherichia coli ATCC 35150 after 24 hrs by two fold serial dilution method; format: functional; conditions: ATCC 35150, 24 h; procedure, shortened: as §2
[9] = Inhibition of Escherichia coli ATCC 35150 FabI in presence of t-O-NAC and NADH up to 1 min by spectrophotometric analysis
Procedure, shortened: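 Recombinant His-tagged FabI, expressed in E. coli BL21(DE3) and purified on Ni-NTA, was used at 20 µL of 100 µg/mL stock in 0.1 M PBS-DTT. Compounds were tested at 128-1 µM with 10 µL of 4 mM t-O-NAC, and 20 µL of 2 mM NADH started the reaction. NADH oxidation was followed at 340 nm for 1 min. IC50 came from dose-response plots.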

[10] = target: T1, Enoyl-(Acyl-carrier-protein) reductase II (Streptococcus agalactiae serotype V (strain ATCC BAA-611 / 2603 V/R), UniProt Q8E1K8); assay: Inhibition of Streptococcus agalactiae WB1445 FabK in presence of t-O-NAC and NADH up to 1 min by spectrophotometric analysis
T1 sequence (Q8E1K8 whole entry): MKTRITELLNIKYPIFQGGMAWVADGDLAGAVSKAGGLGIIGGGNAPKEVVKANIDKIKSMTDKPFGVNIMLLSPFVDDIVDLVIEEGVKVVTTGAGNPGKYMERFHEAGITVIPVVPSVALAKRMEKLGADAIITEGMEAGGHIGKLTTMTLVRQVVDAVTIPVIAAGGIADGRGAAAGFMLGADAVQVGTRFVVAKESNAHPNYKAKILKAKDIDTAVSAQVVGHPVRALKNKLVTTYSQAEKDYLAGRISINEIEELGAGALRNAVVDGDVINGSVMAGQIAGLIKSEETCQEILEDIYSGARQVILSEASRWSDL
Procedure, shortened: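 Recombinant His-tagged FabK (20 µL of 150 µg/mL stock) was assayed in 100 µL of 0.1 M ADA-DTT, pH 6.5, against compounds at 128-1 µM, with 10 µL of 4 mM t-O-NAC. Addition of 20 µL of 2 mM NADH started the reaction. Absorbance at 340 nm was read for 1 min. IC50 was estimated from dose-response curves.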

MIC (Staphylococcus aureus [2]) [µM] | MIC (Streptococcus agalactiae [3]) [µM] | MIC (Flavobacterium columnare [7]) [µM] | MIC (Escherichia coli [8]) [µM] | pIC50 [9] | pIC50 [10] | SMILES | MBC (Flavobacterium columnare [1]) [µM] | MBC (Escherichia coli [4]) [µM] | MBC (Streptococcus agalactiae [5]) [µM] | MBC (Staphylococcus aureus [6]) [µM]
32 (≈ 11.8 µg/mL) | 8 (≈ 2.95 µg/mL) | 8 (≈ 2.95 µg/mL) | > 256 |  |  | Cc1cn(CCCCCCCCOc2ccc3c(C)cc(=O)oc3c2)cn1 | 16 (≈ 5.9 µg/mL) | > 256 | 32 (≈ 11.8 µg/mL) | 256 (≈ 94.3 µg/mL)
> 256 | > 256 | > 256 | 16 (≈ 4.77 µg/mL) |  |  | Cc1cn(CCCCOc2ccc3ccc(=O)oc3c2)cn1 | > 256 | 32 (≈ 9.55 µg/mL) | > 256 | > 256
32 (≈ 12.5 µg/mL) | 256 (≈ 100 µg/mL) | 8 (≈ 3.12 µg/mL) | > 256 |  |  | O=c1ccc2ccc(OCCCCCCCCn3cnc4ccccc43)cc2o1 | 32 (≈ 12.5 µg/mL) | > 256 | 512 (≈ 200 µg/mL) | 128 (≈ 50 µg/mL)
> 256 | > 256 | > 256 | 32 (≈ 11.5 µg/mL) |  |  | O=c1ccc2ccc(OCCCCn3ccnc3-c3ccccc3)cc2o1 | > 256 | 128 (≈ 46.1 µg/mL) | > 256 | > 256
 | > 256 | > 256 |  |  |  | O=c1ccc2ccc(OCCCCCCCCN3CCCCC3)cc2o1 | > 256 |  | > 256 | 
64 (≈ 18.2 µg/mL) | > 256 | > 256 | 128 (≈ 36.4 µg/mL) |  |  | O=c1ccc2ccc(OCCCCn3ccnc3)cc2o1 | > 256 | 256 (≈ 72.8 µg/mL) | > 256 | 256 (≈ 72.8 µg/mL)
32 (≈ 11.4 µg/mL) | 32 (≈ 11.4 µg/mL) | 16 (≈ 5.69 µg/mL) | > 256 |  |  | Cc1cc(=O)oc2cc(OCCCCCCCCn3cncn3)ccc12 | 64 (≈ 22.7 µg/mL) | > 256 | 64 (≈ 22.7 µg/mL) | 256 (≈ 91 µg/mL)
32 (≈ 10.7 µg/mL) | > 256 | > 256 | 8 (≈ 2.68 µg/mL) |  |  | O=c1ccc2ccc(OCCCCn3cnc4ccccc43)cc2o1 | > 256 | 64 (≈ 21.4 µg/mL) | > 256 | 256 (≈ 85.6 µg/mL)
 | > 256 | > 256 |  |  |  | O=c1ccc2ccc(OCCCCCCCCN3CCNCC3)cc2o1 | > 256 |  | > 256 | 
16 (≈ 5.45 µg/mL) | 8 (≈ 2.72 µg/mL) | 4 (≈ 1.36 µg/mL) | > 256 | 3.80 | 5.56 | O=c1ccc2ccc(OCCCCCCCCn3ccnc3)cc2o1 | 8 (≈ 2.72 µg/mL) | > 256 | 16 (≈ 5.45 µg/mL) | 128 (≈ 43.6 µg/mL)
> 256 | > 256 | > 256 | > 256 |  |  | O=c1ccc2ccc(OCCCCCCCCn3ccnc3-c3ccccc3)cc2o1 | > 256 | > 256 | > 256 | > 256
> 256 | > 256 | > 256 | > 256 |  |  | O=c1ccc2ccc(OCCCCCCCCBr)cc2o1 | > 256 | > 256 | > 256 | > 256
> 256 | > 256 | > 256 | > 256 |  |  | Cc1cc(=O)oc2cc(OCCCCCCCCBr)ccc12 | > 256 | > 256 | > 256 | > 256
> 256 | > 256 | > 256 | > 256 |  |  | O=c1ccc2ccc(OCCCCCCBr)cc2o1 | > 256 | > 256 | > 256 | > 256
 | > 256 | > 256 |  |  |  | NCCCCCCCCOc1ccc2ccc(=O)oc2c1 | > 256 |  | > 256 | 
2 (≈ 0.719 µg/mL) | 8 (≈ 2.88 µg/mL) | 2 (≈ 0.719 µg/mL) | 1 (≈ 0.359 µg/mL) |  |  | CCN1CCN(c2cc3c(cc2F)c(=O)c(C(=O)O)cn3C2CC2)CC1 [ENROFLOXACIN] | 2 (≈ 0.719 µg/mL) | 2 (≈ 0.719 µg/mL) | 16 (≈ 5.75 µg/mL) | 4 (≈ 1.44 µg/mL)

SMILES | MIC (Staphylococcus aureus [2]) [µM] | MIC (Streptococcus agalactiae [3]) [µM] | MIC (Flavobacterium columnare [7]) [µM] | MIC (Escherichia coli [8]) [µM] | pIC50 [9] | pIC50 [10] | MBC (Flavobacterium columnare [1]) [µM] | MBC (Escherichia coli [4]) [µM] | MBC (Streptococcus agalactiae [5]) [µM] | MBC (Staphylococcus aureus [6]) [µM]
CCn1cc(C(=O)O)c(=O)c2cc(F)c(N3CCNCC3)cc21 [NORFLOXACIN] | 32 (≈ 10.2 µg/mL) | 64 (≈ 20.4 µg/mL) | 32 (≈ 10.2 µg/mL) | 1 (≈ 0.319 µg/mL) |  |  | 128 (≈ 40.9 µg/mL) | 2 (≈ 0.639 µg/mL) | 128 (≈ 40.9 µg/mL) | 64 (≈ 20.4 µg/mL)
